# According to ChEMBL document CHEMBL3244061, “Angiotensin II analogues. 12. Role of the aromatic ring of position 8 phenylalanine in pressor activity” (J Med Chem, 1979):
# Peptide text beside a SMILES is read from it.
# Organism: Rattus norvegicus
# Assay: Induction of pressor activity in nephrectomized, pentolinium-treated rat model relative to angiotensin 2
# Type: organism-based
# Conditions: in vivo
# In short: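 Pressor activity was measured in male rats that were nephrectomized, treated with pentolinium and anesthetized with pentobarbital. Peptides were dissolved in normal saline containing 0.1% polyvinylpyrrolidone and kept in siliconized glass. Molarities of all solutions, including the angiotensin II standard, were set from peptide content determined by amino acid analysis of hydrolysates. Activity was expressed relative to angiotensin II.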
row,Molecule,Activity [%]
1,CC[C@H](C)[C@H](NC(=O)[C@H](Cc1ccc(O)cc1)NC(=O)[C@@H](NC(=O)[C@H](CCCN=C(N)N)NC(=O)[C@@H](N)CC(=O)O)C(C)C)C(=O)N[C@@H](Cc1c[nH]cn1)C(=O)N1CCC[C@H]1C(=O)N[C@@H](Cc1ccc(Br)cc1)C(=O)O,50
2,CC[C@H](C)[C@H](NC(=O)[C@H](Cc1ccc(O)cc1)NC(=O)[C@@H](NC(=O)[C@H](CCCNC(=N)N)NC(=O)CNC)C(C)C)C(=O)N[C@@H](Cc1cnc[nH]1)C(=O)N1CCC[C@H]1C(=O)N[C@@H](CC(C)C)C(=O)O (HELM PEPTIDE1{[Sar].R.V.Y.I.H.P.L}$$$$V2.0),2.5
3,CCCC[C@H](NC(=O)[C@@H]1CCCN1C(=O)[C@H](Cc1c[nH]cn1)NC(=O)[C@@H](NC(=O)[C@H](Cc1ccc(O)cc1)NC(=O)[C@@H](NC(=O)[C@H](CCCNC(=N)N)NC(=O)[C@@H](N)CC(=O)O)C(C)C)[C@@H](C)CC)C(=O)O,7.3
4,CC[C@H](C)[C@H](NC(=O)[C@H](Cc1ccc(O)c(Cc2ccccc2)c1)NC(=O)[C@@H](NC(=O)[C@H](CCCNC(=N)N)NC(=O)[C@@H](N)CC(N)=O)C(C)C)C(=O)N[C@@H](Cc1cnc[nH]1)C(=O)N1CCC[C@H]1C(=O)N[C@@H](Cc1ccc([N+](=O)[O-])cc1)C(=O)O (HELM PEPTIDE1{N.R.V.[O=C([C@H](Cc1ccc(O)c(Cc2ccccc2)c1)N[*:1])[*:2]].I.H.P.[O=C(O)[C@H](Cc1ccc([N+](=O)[O-])cc1)N[*:1]]}$$$$V2.0),0.16
5,CC[C@H](C)[C@H](NC(=O)[C@H](Cc1ccc(O)cc1)NC(=O)[C@@H](NC(=O)[C@H](CCCNC(=N)N)NC(=O)[C@@H](N)CC(=O)O)C(C)C)C(=O)N[C@@H](Cc1c[nH]cn1)C(=O)N1CCC[C@H]1C(=O)N[C@@H](Cc1ccc(F)cc1)C(=O)O,100
6,H-DRVYIHPY-OH,83
7,CCCC[C@H](NC(=O)[C@@H]1CCCN1C(=O)[C@H](Cc1cnc[nH]1)NC(=O)[C@@H](NC(=O)[C@H](Cc1ccc(O)cc1)NC(=O)[C@@H](NC(=O)[C@H](CCCNC(=N)N)NC(=O)[C@@H](N)CC(N)=O)C(C)C)[C@@H](C)CC)C(=O)O (HELM PEPTIDE1{N.R.V.Y.I.H.P.[Nle]}$$$$V2.0),7.3
8,CC[C@H](C)[C@H](NC(=O)[C@H](Cc1ccc(O)cc1)NC(=O)[C@@H](NC(=O)[C@H](CCCNC(=N)N)NC(=O)[C@@H](N)CC(=O)O)C(C)C)C(=O)N[C@@H](Cc1c[nH]cn1)C(=O)N1CCC[C@H]1C(=O)N[C@@H](CC1CCCCC1)C(=O)O,20
9,H-NRVYIHPL-OH,1.2
10,CC[C@H](C)[C@H](NC(=O)[C@H](Cc1ccc(O)cc1)NC(=O)[C@@H](NC(=O)[C@@H](C)N)C(C)C)C(=O)N[C@@H](Cc1cnc[nH]1)C(=O)N1CCC[C@H]1C(=O)N[C@@H](CC(C)C)C(=O)O,1.4
11,CC[C@H](C)[C@H](NC(=O)[C@H](Cc1ccc(O)cc1)NC(=O)[C@@H](NC(=O)[C@H](CCCNC(=N)N)NC(=O)[C@@H](N)CC(N)=O)C(C)C)C(=O)N[C@@H](Cc1cnc[nH]1)C(=O)N1CCC[C@H]1C(=O)NC1(C(=O)O)Cc2ccccc2C1 (HELM PEPTIDE1{N.R.V.Y.I.H.P.[O=C(O)C1(N[*:1])Cc2ccccc2C1]}$$$$V2.0),0.1
12,CC[C@H](C)[C@H](NC(=O)[C@H](Cc1ccc(O)cc1)NC(=O)[C@@H](NC(=O)[C@H](CCCNC(=N)N)NC(=O)[C@@H](N)CC(N)=O)C(C)C)C(=O)N[C@@H](Cc1cnc[nH]1)C(=O)N1CCC[C@H]1C(=O)N[C@@H](Cc1ccc([N+](=O)[O-])cc1)C(=O)O (HELM PEPTIDE1{N.R.V.Y.I.H.P.[O=C(O)[C@H](Cc1ccc([N+](=O)[O-])cc1)N[*:1]]}$$$$V2.0),15
13,CC[C@H](C)[C@H](NC(=O)[C@H](Cc1ccc(O)cc1)NC(=O)[C@@H](NC(=O)[C@H](CCCNC(=N)N)NC(=O)[C@@H](N)CC(=O)O)C(C)C)C(=O)N[C@@H](Cc1c[nH]cn1)C(=O)N1CCC[C@H]1C(=O)N[C@@H](Cc1ccc(OC)cc1)C(=O)O,33
14,CCCCC[C@H](NC(=O)[C@@H]1CCCN1C(=O)[C@H](Cc1cnc[nH]1)NC(=O)[C@@H](NC(=O)[C@H](Cc1ccc(O)cc1)NC(=O)[C@@H](NC(=O)[C@H](CCCNC(=N)N)NC(=O)[C@@H](N)CC(N)=O)C(C)C)[C@@H](C)CC)C(=O)O (HELM PEPTIDE1{N.R.V.Y.I.H.P.[CCCCC[C@H](N[*:1])C(=O)O]}$$$$V2.0),11.5
15,H-NRVYVHPF-OH [ANGIOTENSIN AMIDE],100
16,CC[C@H](C)[C@H](NC(=O)[C@H](Cc1ccc(O)cc1)NC(=O)[C@@H](NC(=O)[C@H](CCCNC(=N)N)NC(=O)[C@@H](N)CC(N)=O)C(C)C)C(=O)N[C@@H](Cc1cnc[nH]1)C(=O)N1CCC[C@H]1C(=O)N[C@@H](Cc1ccc(N)cc1)C(=O)O (HELM PEPTIDE1{N.R.V.Y.I.H.P.[Nc1ccc(C[C@H](N[*:1])C(=O)O)cc1]}$$$$V2.0),52.5
17,H-DRVYIHPV-OH,0.5

# Organism: Rattus norvegicus
# Assay: Inhibition of 3 to 12 pmol angiotensin-2-induced pressor activity in rat at 400 pmol measured after 30 mins
# Type: functional
# Conditions: not given
# In short: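 A single 400 pmol injection of antagonist was given. Pressor responses to single angiotensin II doses of 3, 6 and 12 pmol were then tracked. Duration (T1/2) was taken as the time for the responses to return to one-half of the pretreatment level.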
row,Molecule,inhibition (INH) [%]
1,CC[C@H](C)[C@H](NC(=O)[C@H](Cc1ccc(O)cc1)NC(=O)[C@@H](NC(=O)[C@H](CCCNC(=N)N)NC(=O)CNC)C(C)C)C(=O)N[C@@H](Cc1cnc[nH]1)C(=O)N1CCC[C@H]1C(=O)N[C@@H](CC(C)C)C(=O)O (HELM PEPTIDE1{[Sar].R.V.Y.I.H.P.L}$$$$V2.0),50

# Organism: Rattus norvegicus
# Assay: Inhibition of 70 pmol angiotensin-2-induced pressor activity in rat at 1400 pmol/min co-infused with angiotensin-2 measured after 30 mins
# Type: functional
# Conditions: not given
# In short: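 Antagonist and angiotensin II were coinjected at a 20:1 ratio (1400 pmol/70 pmol per minute) for 30 min. The percent reduction of the angiotensin II pressor effect was recorded. Recovery to one-half of the pretreatment level was followed after the infusion stopped.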
row,Molecule,inhibition (INH) [%]
1,CC[C@H](C)[C@H](NC(=O)[C@H](Cc1ccc(O)cc1)NC(=O)[C@@H](NC(=O)[C@H](CCCNC(=N)N)NC(=O)CNC)C(C)C)C(=O)N[C@@H](Cc1cnc[nH]1)C(=O)N1CCC[C@H]1C(=O)N[C@@H](CC(C)C)C(=O)O (HELM PEPTIDE1{[Sar].R.V.Y.I.H.P.L}$$$$V2.0),67

# Organism: Rattus norvegicus
# Assay: Inhibition of angiotensin-2-induced pressor activity in rat assessed as duration of action
# Type: functional, organism-based
# Conditions: not given
# In short: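 Antagonist was given to rats as a single 4000 pmol dose. Pressor responses to 20 pmol angiotensin II were then followed. Duration of action (T1/2) was taken as the time for the angiotensin II response to recover to one-half of its pretreatment level.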
row,Molecule,T1/2 [min]
1,CC[C@H](C)[C@H](NC(=O)[C@H](Cc1ccc(O)cc1)NC(=O)[C@@H](NC(=O)[C@H](CCCNC(=N)N)NC(=O)CNC)C(C)C)C(=O)N[C@@H](Cc1cnc[nH]1)C(=O)N1CCC[C@H]1C(=O)N[C@@H](CC(C)C)C(=O)O (HELM PEPTIDE1{[Sar].R.V.Y.I.H.P.L}$$$$V2.0),45
